# Results as given in ChEMBL document CHEMBL3352302, “Synthesis of new compounds with promising antiviral properties against group A and B Human Rhinoviruses” (Bioorg Med Chem, 2014).
# Active and inactive are the calls of the source. No cut-off for these calls is given here.
# Legend:
# [1] = Protective index, ratio of CD50 for human HeLa cells to ID50 for Human rhinovirus 39
# Outline: (§1)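 PI = CD₅₀/ID₅₀. For CD₅₀, HeLa (Ohio strain) monolayers in DMEM with 10% fetal calf serum were exposed to a range of compound concentrations at 37 °C, 5% CO₂. Morphology was checked by light microscopy at 24, 48 and 72 h. Viability read by MTT; CD₅₀ = concentration reducing control absorbance by 50%. ID₅₀ came from the plaque-reduction virus-yield assay.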
# [2] = Cytotoxicity against human HeLa cells after 24 to 72 hrs by MTT assay; assay type: cell-based; details: read-out: CD50 (the source's name)
# Outline: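 HeLa (Ohio strain) monolayers in DMEM with 1% non-essential amino acids, penicillin/streptomycin and 10% FCS at 37 °C, 5% CO₂, exposed to various compound concentrations. Morphology (rounding, shrinking, detachment) was checked by light microscopy at 24, 48 and 72 h, and viability read by MTT colorimetry. CD₅₀ is the concentration reducing control absorbance by 50%.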
# rhinovirus A39 = experiment: Antiviral activity against Human rhinovirus 39 assessed as reduction in virus yield after 24 to 36 hrs by agar plaque assay; assay type: functional; details: Rhinovirus A; read-out: ID50 (the source's name)
# Outline: (§2)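 Virus-yield reduction: infected monolayers given serial dilutions of compound, incubated 24–36 h at 33 °C, 3% CO₂ until cytopathic effect in controls was almost total. Monolayers then frozen and thawed; virus in supernatant titrated by plaque assay (50% plaque reduction in Hep-2 cells). ID₅₀ is the concentration inhibiting plaque formation by 50%, from dose–response curves by linear regression.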
# rhinovirus B14 [3] = experiment: Antiviral activity against Human rhinovirus 14 assessed as reduction in virus yield after 24 to 36 hrs by agar plaque assay; assay type: functional; details: Rhinovirus B; read-out: ID50 (the source's name); outline: as §2
# [4] = Protective index, ratio of CD50 for human HeLa cells to ID50 for Human rhinovirus 14; outline: as §1
# rhinovirus B14 [5] = experiment: Antiviral activity against Human rhinovirus 14 assessed as reduction in virus yield at 5 ug/ml added within 3 hrs after infection by agar plaque assay; assay type: functional, organism-based
# Outline: (§3)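 HRV14 (group A, ATCC; working stocks prepared as cellular lysates in DMEM with 2% heat-inactivated FCS). Compound was added to cells at different times, from h −1 to several hours post infection, and incubated 24–36 h at 33 °C, 3% CO₂ until cytopathic effect in controls was almost total. Monolayers were then freeze-thawed and supernatant virus titrated by plaque assay.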
# rhinovirus B14 [6] = experiment: Antiviral activity against Human rhinovirus 14 assessed as reduction in virus yield at 5 ug/ml added 4 to 5 hrs after infection by agar plaque assay; assay type: functional, organism-based; outline: as §3
# rhinovirus B14 [7] = experiment: Reversible antiviral activity against Human rhinovirus 14 assessed as reduction in virus yield by agar plaque assay; assay type: functional, organism-based
SMILES,PI [1],CC50 [2] [µg/mL],IC50 (rhinovirus A39) [µg/mL],IC50 (rhinovirus B14 [3]) [µg/mL],PI [4],Activity (rhinovirus B14 [5]),Activity (rhinovirus B14 [6]),Activity (rhinovirus B14 [7])
Cc1cc(CCOCCCOc2ccc3c(c2)OCO3)on1,1,50,50,50,1,,,
CCOc1nc2ccc(OCCCOc3ccc(C(C)=O)cc3)cc2o1,2000,200,0.1,0.5,400,Active,inactive,Active
Fc1ccc(OCCCOc2ccc3c(c2)OCO3)cc1,1,25,25,25,1,,,
CC(=O)c1ccc(OCCCOc2ccc3c(c2)OCO3)cc1,1,25,25,25,1,,,
CCOc1nc2ccc(OCCCOc3ccc(C#N)cc3)cc2o1,33,50,1.5,25,2,,,
Cc1cc(OCCCOc2ccc3c(c2)OCO3)on1,4,50,12,25,2,,,
CC(=O)c1ccc(OCCCOCCc2cc(C)no2)cc1,8,50,6,25,2,,,
CCOC(=O)c1ccc(OCCCOCCc2cc(C)no2)cc1,714,50,0.07,0.07,714,,,
CC(=O)c1ccc(OCCCOCc2ccc3c(c2)OCO3)cc1,8,50,6,6,8,,,
CCOc1nc2ccc(OCCCOc3ccc4c(c3)OCO4)cc2o1,16,200,12,25,8,,,
CCOC(=O)c1ccc(OCCC2CCN(c3ccc(C)nn3)CC2)cc1 [PIRODAVIR],516,3.1,0.006,0.012,258,Active,inactive,
